Source: ChEMBL document CHEMBL1275402, “Virtual screening to identify novel antagonists for the G protein-coupled NK3 receptor” (J Med Chem, 2010)

target: T1, Neuromedin-K receptor (Homo sapiens, UniProt P29371); experiment: biochemical; conditions: not given
T1 sequence (P29371 whole entry): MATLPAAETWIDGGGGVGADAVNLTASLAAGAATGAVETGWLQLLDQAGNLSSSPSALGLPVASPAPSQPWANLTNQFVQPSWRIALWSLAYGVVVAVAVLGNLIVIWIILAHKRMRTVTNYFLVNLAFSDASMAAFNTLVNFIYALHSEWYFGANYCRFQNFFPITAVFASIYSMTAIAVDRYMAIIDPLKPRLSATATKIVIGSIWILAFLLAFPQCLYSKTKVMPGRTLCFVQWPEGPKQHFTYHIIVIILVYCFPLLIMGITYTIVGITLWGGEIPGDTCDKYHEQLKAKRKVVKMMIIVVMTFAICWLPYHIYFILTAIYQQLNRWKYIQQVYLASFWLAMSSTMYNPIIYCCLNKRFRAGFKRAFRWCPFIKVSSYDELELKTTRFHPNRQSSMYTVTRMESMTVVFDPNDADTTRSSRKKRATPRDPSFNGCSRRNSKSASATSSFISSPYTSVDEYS

Ki [nM] | IC50 [nM] | SMILES
6.31 | – | Nc1c(-c2cccc(F)c2)nc2ccccc2c1C(=O)NC(c1cccc(F)c1)C1CC1 (configuration not stated)
6.31 | – | CCC(NC(=O)c1c(OC)c(-c2ccccc2)nc2ccccc12)c1ccccc1 (configuration not stated)
12.6 | – | CCCc1c(-c2ccccc2)nc2ccccc2c1C(=O)NC(CC)c1ccccc1 (configuration not stated)
3.16 | – | Nc1c(-c2ccccc2)nc2ccccc2c1C(=O)NC(c1cccc(F)c1)C1CC1 (configuration not stated)
1000 | – | COC(=O)CC(NC(=O)c1cc(-c2ccccc2)nc2ccccc12)c1ccccc1 (configuration not stated)
1000 | – | NC(=O)C(NC(=O)c1cc(-c2ccccc2)nc2ccccc12)c1ccccc1 (configuration not stated)
50.1 | – | CCC(NC(=O)c1c(-c2ccccc2)c(-c2ccccc2)nc2ccccc12)c1ccccc1 (configuration not stated)
79.4 | – | CC(C)C(NC(=O)c1cc(-c2ccccc2)nc2ccccc12)c1ccccc1 (configuration not stated)
50.1 | – | CCCC(NC(=O)c1cc(-c2ccccc2)nc2ccccc12)c1ccccc1 (configuration not stated)
50.1 | – | CCCCCCc1c(-c2ccccc2)nc2ccccc2c1C(=O)NC(CC)c1ccccc1 (configuration not stated)
7.94 | – | CCC(NC(=O)c1c(N)c(-c2ccc(F)cc2)nc2ccccc12)c1ccccc1 (configuration not stated)
25.1 | – | CC(=O)C(NC(=O)c1cc(-c2ccccc2)nc2ccccc12)c1ccccc1 (configuration not stated)
5010 | – | CCCCCCCC(NC(=O)c1cc(-c2ccccc2)nc2ccccc12)c1ccccc1 (configuration not stated)
501 | – | CN(C)C(=O)C(NC(=O)c1cc(-c2ccccc2)nc2ccccc12)c1ccccc1 (configuration not stated)
251 | 33.5 | CC(NC(=O)c1cc(-c2ccccc2)nc2ccccc12)c1ccccc1 (configuration not stated)
398 | – | O=C(NC(CCO)c1ccccc1)c1cc(-c2ccccc2)nc2ccccc12 (configuration not stated)
10 | – | Nc1c(-c2cccc(F)c2)nc2ccccc2c1C(=O)NC(c1ccccc1)C1CC1 (configuration not stated)
15.8 | – | CCCCc1c(-c2ccccc2)nc2ccccc2c1C(=O)NC(CC)c1ccccc1 (configuration not stated)
3160 | – | O=C(NC(Cc1ccccc1)c1ccccc1)c1cc(-c2ccccc2)nc2ccccc12 (configuration not stated)
501 | – | O=C(NC(c1ccccc1)C(F)(F)F)c1cc(-c2ccccc2)nc2ccccc12 (configuration not stated)
5.01 | – | Nc1c(-c2ccccc2)nc2ccccc2c1C(=O)NC(c1ccccc1F)C1CC1 (configuration not stated)
3.98 | – | CCC(NC(=O)c1c(N)c(-c2cccc(F)c2)nc2ccccc12)c1ccccc1 (configuration not stated)
158 | – | CCCCC(NC(=O)c1cc(-c2ccccc2)cc2ccccc12)c1ccccc1 (configuration not stated)
200 | – | O=C(NC(CO)c1ccccc1)c1cc(-c2ccccc2)nc2ccccc12 (configuration not stated)
501 | – | CNC(=O)C(NC(=O)c1cc(-c2ccccc2)nc2ccccc12)c1ccccc1 (configuration not stated)
– | 5.2 | CCC(NC(=O)c1cc(-c2ccccc2)nc2ccccc12)c1ccccn1 (configuration not stated)

SMILES | Ki [nM] | IC50 [nM]
Nc1c(-c2ccccc2)nc2ccccc2c1C(=O)NC(c1ccccc1)C1CC1 (configuration not stated) | 5.01 | –

target: T2, Neuromedin-K receptor (Homo sapiens) (UniProt P29371); experiment: not given; conditions: CHO
T2 sequence (whole entry): T1 sequence (P29371 whole entry)

Ks [nM] | SMILES
1 | CC(=O)N(C)C1(c2ccccc2)CCN(CCC[C@]2(c3ccc(Cl)c(Cl)c3)CCCN(C(=O)c3ccccc3)C2)CC1

target: T1, Neuromedin-K receptor; experiment: Antagonist activity against human NK3 receptor expressed in HEK293 cells assessed as inhibition of MePhe7-NKB-induced increase of intracellular calcium level by fluorescent plate-reader analysis; assay type: functional, cell-based; conditions: in the assay text read “CHO cells” for “HEK293 cells”
Procedure, shortened: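 Calcium responses to 50 nM MePhe7-NKB were measured across increasing antagonist concentrations, and IC50 was derived from the concentration-response curve.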

IC50 [nM] | SMILES
9900 | CC(NC(=O)c1cc(-c2ccccc2)nc2ccccc12)c1ccccc1 (configuration not stated)
1400 | CCC(NC(=O)c1cc(-c2ccccc2)nc2ccccc12)c1ccccn1 (configuration not stated)

target: T2, Neuromedin-K receptor (Homo sapiens); experiment: Antagonist activity against human NK3 receptor expressed in CHO cells assessed as inhibition of senktide-induced increase of intracellular calcium level at 50 uM after 10 mins by fluorescent plate-reader analysis relative to control; assay type: functional, cell-based; conditions: not given
Procedure, shortened: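 hNK3R-expressing CHO cells were preincubated 10 min with test compound at 50 μM. The calcium response to 200 nM senktide was then measured and expressed as percent inhibition versus the senktide response without antagonist.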

inhibition [%] | SMILES
9 | Cc1ccc(CNC(=O)c2cc(-c3ccc(C)cc3C)nc3ccccc23)cc1
17 | O=C(NCc1ccccn1)c1cc(-c2ccccc2)nc2ccccc12
16 | COc1ccc(-c2cc(C(=O)NC(C)c3ccccn3)c3ccccc3n2)cc1OC (configuration not stated)
18 | Cc1ccc(-c2cc(C(=O)NC(C)c3ccccc3)c3ccccc3n2)c(C)c1 (configuration not stated)
30 | O=C(NCc1ccccc1)c1cc(-c2ccccc2)nc2ccccc12
7 | Cc1ccc(-c2cc(C(=O)NCc3ccc(F)cc3)c3ccccc3n2)cc1
61 | CC(NC(=O)c1cc(-c2ccccc2)nc2ccccc12)c1ccccc1 (configuration not stated)
14 | O=C(NCc1ccc(Cl)cc1)c1cc(-c2ccccc2Cl)nc2ccccc12
54 | O=C(NCCc1ccccc1)c1cc(-c2ccccc2)nc2ccccc12
8 | CCOC(=O)c1nn(C)c2c1CN(C(=O)c1cc(-c3ccccc3)nc3ccccc13)CC2
39 | COc1cccc(-c2nc3c(NCc4ccncc4)nccc3[nH]2)c1F
6 | CCCN1N=C(C(=O)NC(C)c2ccccc2)C2CN(CC)CCC21 (configuration not stated)
21 | Cc1ccc(CNC(=O)c2cc(-c3ccccc3)nc3ccccc23)cc1
17 | Cc1ccc(-c2cc(C(=O)NCCc3ccccc3)c3ccccc3n2)cc1
6 | Cc1nc(-c2ccncc2)n2c1CN(C(=O)C1Cc3ccccc3O1)CC2 (configuration not stated)
82 | CCC(NC(=O)c1cc(-c2ccccc2)nc2ccccc12)c1ccccn1 (configuration not stated)
13 | O=C(NCc1ccc(Cl)cc1)c1cc(-c2ccc(Cl)cc2)nc2ccccc12

SMILES | inhibition [%]
c1ccc(CNc2nccc3[nH]c(-c4ccccc4)nc23)cc1 | 42
Cc1cccc(-c2nc3c(NCc4ccccc4)nccc3[nH]2)c1 | 40

target: T1, Neuromedin-K receptor; experiment: Antagonist activity against human NK3 receptor expressed in CHO cells assessed as inhibition of senktide-induced increase of intracellular calcium level after 10 mins by fluorescent plate-reader analysis relative to control; conditions: not given

IC50 [nM] | SMILES
2200 | CC(NC(=O)c1cc(-c2ccccc2)nc2ccccc12)c1ccccc1 (configuration not stated)
900 | CCC(NC(=O)c1cc(-c2ccccc2)nc2ccccc12)c1ccccn1 (configuration not stated)
